Molecules are shown by their SMILES. Values after ≈ are worked out from the molar mass of the structure shown.

Holding throughout (assay type): functional
The test system of assay [1] is Bacteria. Kind of assay: MIC ratio measured as the mean MICs of gram-positive bacteria. An outline of the steps: (§1)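 Geometric mean of the microtitration MICs (µg/mL) over the Gram-negative organisms, and separately over the Gram-positive organisms, of the 10-strain panel; individual MICs averaged from multiple experiments.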
In assay [2] the test system is Streptococcus pneumoniae. Kind of assay: The in vivo potency was determined in female charles river CD-1 mice infected with Streptococcus pneumoniae after sc administration. Conditions: for ED50: Streptococcus pneumoniae, sc, read-out: PD50. In short, it runs like this: (§2)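 Acute lethal systemic infection in female CD-1 mice, 16 mice per route; single subcutaneous dose given at the time of challenge; median protective dose (PD50, mg/kg) determined.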

For assay [3], the system named is Escherichia coli. Put plainly: Antibacterial activity was determined against gram negative organism, Escherichia coli vogel. Conditions: Escherichia coli; read-out: MIC. An outline of the steps: (§3)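 MIC (µg/mL) by standard microtitration against a panel of 10 Gram-positive and Gram-negative organisms; values averaged from multiple experiments.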
For assay [4], the system named is Streptococcus pneumoniae. Kind of assay: The in vivo potency was determined in female charles river CD-1 mice infected with Streptococcus pneumoniae after peroral administration. Conditions: for ED50: Streptococcus pneumoniae, po, read-out: PD50. In short, it runs like this: (§4)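 Acute lethal systemic infection in female CD-1 mice, 16 mice per route; single dose given orally by gavage at the time of challenge; median protective dose (PD50, mg/kg) determined.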

The subject of assay [5] is Bacteria. Kind of assay: Antibacterial activity was determined against gram negative organism, Providencia rettgeri. M1771. In short, it runs like this: as §3
Assay [6] has as its system Streptococcus pyogenes. Put plainly: The in vivo potency was determined in female charles river CD-1 mice infected with Streptococcus pyogenes after sc administration. The following applies: Streptococcus pyogenes, sc; read-out: PD50. An outline of the steps: as §2
For assay [7], the system named is Streptococcus pneumoniae. Put plainly: Antibacterial activity was determined against gram positive organism, Streptococcus pneumoniae SV-1. An outline of the steps: as §3
Assay [8] deals with Streptococcus pyogenes. Put plainly: Antibacterial activity was determined against gram positive organism, Streptococcus pyogenes C203. Conditions: Streptococcus pyogenes; read-out: MIC. An outline of the steps: as §3
Another assay has as its system Enterococcus faecalis. Put plainly: Antibacterial activity was determined against gram positive organism, Streptococcus faecalis MGH-2. Conditions: Enterococcus faecalis; read-out: MIC. In short, it runs like this: as §3
The test system of assay [9] is Escherichia coli. Kind of assay: The in vivo potency was determined in female charles river CD-1 mice infected with Escherichia coli after peroral administration. The following applies: Escherichia coli, po; read-out: PD50. An outline of the steps: as §4
For the next assay, the system named is Enterobacter cloacae. Put plainly: Antibacterial activity was determined against gram negative organism, Enterobacter cloacae MA2646. Conditions: Enterobacter cloacae; read-out: MIC.
The next assay relates to Klebsiella pneumoniae. Put plainly: Antibacterial activity was determined against gram negative organism, Klebsiella pneumoniae MGH-2. Conditions: Klebsiella pneumoniae; read-out: MIC. In short, it runs like this: as §3
In assay [10] the test system is Staphylococcus aureus. Kind of assay: Antibacterial activity was determined against gram positive organism, Staphylococcus aureus H228. In short, it runs like this: as §3
For assay [11], the system named is Streptococcus pyogenes. Kind of assay: The in vivo potency was determined in female charles river CD-1 mice infected with Streptococcus pyogenes after peroral administration. Conditions: for ED50: Streptococcus pyogenes, po, read-out: PD50. An outline of the steps:
as §4

In assay [12] the target is DNA gyrase (Escherichia coli) (UniProt P0AES6+P0AES4). Kind of assay: Minimum inhibitory concentration against Escherichia coli DNA-gyrase in supercoiling assay.
Assay [13] has as its system Escherichia coli. Kind of assay: The in vivo potency was determined in female charles river CD-1 mice infected with Escherichia coli after sc administration. Conditions: Escherichia coli, sc; read-out: PD50. An outline of the steps:
as §2

The test system of assay [14] is Bacteria. Put plainly: MIC ratio measured as the mean MICs of gram-negative bacteria. An outline of the steps:
as §1

For assay [15], the system named is Staphylococcus aureus. Kind of assay: Antibacterial activity was determined against gram positive organism, Staphylococcus aureus UC76. The following applies: Staphylococcus aureus; read-out: MIC. An outline of the steps: as §3
The next assay deals with Pseudomonas aeruginosa. Kind of assay: Antibacterial activity was determined against gram negative organism, Pseudomonas aeruginosa UI-18. In short, it runs like this: as §3
Setting [16] is: Streptococcus pneumoniae, read-out: MIC.
Setting [17] is: Staphylococcus aureus, read-out: MIC.
Where [18] appears, read: Pseudomonas aeruginosa, read-out: MIC.

Turning to `NC1CCN(c2c(F)cc3c(=O)c(C(=O)O)cn(C4CC4)c3c2F)C1` (centres undefined), the “Geometric mean MIC over Gram-positive bacteria (µg/mL)” value in the assay on Bacteria [1] amounted to 0.044. Moreover, the ED50 with Streptococcus pneumoniae [2] amounted to 2 mg/kg; with Streptococcus pneumoniae [4] it was 8 mg/kg; in the assay on Streptococcus pyogenes [6], 6 mg/kg; in the assay with Escherichia coli [9] it was 0.9 mg/kg; in the assay on Streptococcus pyogenes [11], 15 mg/kg; in the assay on Escherichia coli [13], 0.2 mg/kg. Also, the MIC came to 0.013 µg/mL (≈ 0.0372 µM) in the assay with Escherichia coli [3]; 0.05 µg/mL (≈ 0.143 µM) in the assay with Bacteria [5] (Bacteria, read-out: MIC); 0.05 µg/mL (≈ 0.143 µM) with Streptococcus pneumoniae [7] (setting [16]); 0.05 µg/mL (≈ 0.143 µM) in the assay with Streptococcus pyogenes [8]; 0.1 µg/mL (≈ 0.286 µM) with Enterococcus faecalis; 0.013 µg/mL (≈ 0.0372 µM) with Enterobacter cloacae. For the same compound, the MIC worked out at 0.025 µg/mL (≈ 0.0716 µM) with Klebsiella pneumoniae; 0.05 µg/mL (≈ 0.143 µM) with Staphylococcus aureus [10] (setting [17]); 0.1 µg/mL (≈ 0.286 µM) in [12]; 0.013 µg/mL (≈ 0.0372 µM) in the assay on Staphylococcus aureus [15]; 0.1 µg/mL (≈ 0.286 µM) with Pseudomonas aeruginosa (setting [18]). Moreover, the Geometric mean MIC over Gram-negative bacteria (µg/mL) in the assay with Bacteria [14] stood at 0.029.
Take `Nc1c(F)c(N2CCC(N)C2)c(F)c2c1c(=O)c(C(=O)O)cn2C1CC1` (centres undefined): the “Geometric mean MIC over Gram-positive bacteria (µg/mL)” value with Bacteria [1] is on record as 0.029. Besides, the ED50 in the assay on Streptococcus pneumoniae [2] is 8 mg/kg; with Streptococcus pneumoniae [4], 28 mg/kg; in the assay with Streptococcus pyogenes [6], 9 mg/kg; in the assay on Escherichia coli [9] it was 2 mg/kg; in the assay on Streptococcus pyogenes [11], 20 mg/kg; in the assay with Escherichia coli [13] it was 1 mg/kg. The MIC stood at 0.006 µg/mL (≈ 0.0165 µM) in the assay with Escherichia coli [3]; 0.025 µg/mL (≈ 0.0686 µM) with Bacteria [5] (Bacteria, read-out: MIC); 0.025 µg/mL (≈ 0.0686 µM) in the assay with Streptococcus pneumoniae [7] (setting [16]); 0.025 µg/mL (≈ 0.0686 µM) in the assay on Streptococcus pyogenes [8]; 0.05 µg/mL (≈ 0.137 µM) in the assay on Enterococcus faecalis; 0.006 µg/mL (≈ 0.0165 µM) in the assay on Enterobacter cloacae. For the same compound, the MIC in the assay with Klebsiella pneumoniae worked out at 0.013 µg/mL (≈ 0.0357 µM); in the assay with Staphylococcus aureus [10] (setting [17]), 0.05 µg/mL (≈ 0.137 µM); in assay [12] it was 0.5 µg/mL (≈ 1.37 µM); in the assay with Staphylococcus aureus [15], 0.013 µg/mL (≈ 0.0357 µM); in the assay with Pseudomonas aeruginosa (setting [18]) it was 0.1 µg/mL (≈ 0.274 µM). Further, the Geometric mean MIC over Gram-negative bacteria (µg/mL) in the assay on Bacteria [14] turned out to be 0.016.
With `CC1CN(c2c(F)c(N)c3c(=O)c(C(=O)O)cn(C4CC4)c3c2Cl)CCN1` (centres undefined), the “Geometric mean MIC over Gram-positive bacteria (µg/mL)” value in the assay with Bacteria [1] is given as 0.057. Besides, the ED50 in the assay on Streptococcus pneumoniae [2] amounted to 9 mg/kg; in the assay on Streptococcus pneumoniae [4], 12 mg/kg; with Streptococcus pyogenes [6], 4 mg/kg; in the assay with Escherichia coli [9], 0.7 mg/kg; in the assay on Streptococcus pyogenes [11], 6 mg/kg; in the assay with Escherichia coli [13], 0.3 mg/kg. Moreover, the MIC in the assay with Escherichia coli [3] is 0.025 µg/mL (≈ 0.0633 µM); in the assay with Bacteria [5] (Bacteria, read-out: MIC), 0.2 µg/mL (≈ 0.507 µM); in the assay with Streptococcus pneumoniae [7] (setting [16]), 0.05 µg/mL (≈ 0.127 µM); in the assay with Streptococcus pyogenes [8], 0.1 µg/mL (≈ 0.253 µM); in the assay with Enterococcus faecalis, 0.1 µg/mL (≈ 0.253 µM); in the assay on Enterobacter cloacae, 0.05 µg/mL (≈ 0.127 µM). The MIC is 0.1 µg/mL (≈ 0.253 µM) with Klebsiella pneumoniae; 0.05 µg/mL (≈ 0.127 µM) in the assay with Staphylococcus aureus [10] (setting [17]); 3.8 µg/mL (≈ 9.62 µM) in assay [12]; 0.025 µg/mL (≈ 0.0633 µM) with Staphylococcus aureus [15]; 0.8 µg/mL (≈ 2.03 µM) in the assay with Pseudomonas aeruginosa (setting [18]). In the assay on Bacteria [14], the Geometric mean MIC over Gram-negative bacteria (µg/mL) was 0.11.
As for `NC1CCN(c2c(F)cc3c(=O)c(C(=O)O)cn(C4CC4)c3c2Cl)C1` (stereo in doubt; 1f-4) [CLINAFLOXACIN], the “Geometric mean MIC over Gram-positive bacteria (µg/mL)” value in the assay on Bacteria [1] worked out at 0.075. Moreover, the PD50 in the assay with Streptococcus pneumoniae [2] was found to be 11 mg/kg; with Streptococcus pneumoniae [4], 97 mg/kg; in the assay with Streptococcus pyogenes [11] it was 43 mg/kg. Moreover, the MIC in the assay on Escherichia coli [3] is 0.025 µg/mL (≈ 0.0683 µM); in the assay on Bacteria [5], 0.1 µg/mL (≈ 0.273 µM); with Streptococcus pneumoniae [7], 0.1 µg/mL (≈ 0.273 µM); with Streptococcus pyogenes [8], 0.1 µg/mL (≈ 0.273 µM); with Enterococcus faecalis, 0.1 µg/mL (≈ 0.273 µM); with Enterobacter cloacae, 0.025 µg/mL (≈ 0.0683 µM). In addition, the MIC in the assay on Klebsiella pneumoniae was 0.05 µg/mL (≈ 0.137 µM); in the assay on Staphylococcus aureus [10], 0.1 µg/mL (≈ 0.273 µM); in the assay with Staphylococcus aureus [15], 0.025 µg/mL (≈ 0.0683 µM); against Pseudomonas aeruginosa it was 0.2 µg/mL (≈ 0.547 µM). Besides, the ED50 worked out at 4 mg/kg in the assay with Streptococcus pyogenes [6], 3 mg/kg in the assay with Escherichia coli [9] and 0.5 mg/kg in the assay with Escherichia coli [13].

These data come from ChEMBL document CHEMBL1125826, “Synthesis and biological activity of 5-amino- and 5-hydroxyquinolones, and the overwhelming influence of the remote N1-substituent in determining the structure-activity relationship” (1991).
